B2AR ag = human beta-2 adrenergic receptor agonism by FAP | P07550 | Am2.2-beta2AR cells, FAP receptor internalization, flow cytometry | response, % (no concentration beside the values) | hit rate 0.43% among 340,000 | AID 504454;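 active = response above a set limit, near 3 SD of response in nonfluorescent compounds, cut at about 42% in these data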
XBP1 UPR activ = activators of adaptive arm of unfolded protein response (XBP1); AID 463104; CHO-XBP1 luciferase reporter, IRE1-XBP1 UPR activation, luminescence; percent of tunicamycin response, DMSO as zero; activation, % at 20 µM; hit rate 0.33% among 330,000;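 active = versus positive control, 20 µM dose yields 30% or more activation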;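 also: 100% = tunicamycin at 10 µg/mL and 0% = DMSO only wells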
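assay system = CHO-XBP1 luciferase reporter cells | amount = 1000 cells/well | buffer or medium = F12 plus 10% FBS | compound dosing = single point, 20 µM final compound, 1% DMSO | incubation = 16-18 h cell attachment at 37 °C, then 6 h compound exposure | detection = Steady-Glo luminescence read | controls = tunicamycin 10 µg/mL and vehicle-only wells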
Dynein cargo inh = blocks dynein driven cargo transport along microtubules | z-score, hits read low | 3617.4 mouse cells, GR-EGFP nuclear translocation imaging; test concentration mostly 20 µM; stimulated with dexamethasone, 1 µM; active compounds read low | hit rate 0.47% among 220,000 | AID 1381;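 active = plate z-score of nuclear minus cytoplasmic receptor signal below a set negative limit, without overly bright fluorescence or cell loss, cut at about -3.5 in these data, passing the limit was not always enough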;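 also: z-score of nuclear minus cytoplasmic ring GR-EGFP intensity difference per well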
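Buffer or medium: tet-free, stripped-serum medium; reagent: dexamethasone at 1.0 µM final, 30 min; incubation: 48 h induction, 1 h compound, 30 min dex at 37 °C; measured by: formaldehyde fixation, Hoechst nuclear stain, 10x automated fluorescence imaging; read-out: nuclear-to-cytoplasmic GR-EGFP distribution per well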
MDM2 E3 inh = blocks human Mdm2 ubiquitin ligase activity. Q00987. cell-based MDM2 ubiquitination luciferase reporter, 2 h; 0 = plate control, 100 = twice control, blank-subtracted. signal enhancement, % at 5 µM. hit rate 0.11% among 210,000. AID 1230;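 active = signal enhancement of 30% or more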;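 also: luminescence tracks abundance of the self-degrading MDM2-luciferase fusion protein; higher signal means inhibition of MDM2 E3 ligase activity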
Target sequence (Q00987 whole entry, looked up, the tested form may be a part): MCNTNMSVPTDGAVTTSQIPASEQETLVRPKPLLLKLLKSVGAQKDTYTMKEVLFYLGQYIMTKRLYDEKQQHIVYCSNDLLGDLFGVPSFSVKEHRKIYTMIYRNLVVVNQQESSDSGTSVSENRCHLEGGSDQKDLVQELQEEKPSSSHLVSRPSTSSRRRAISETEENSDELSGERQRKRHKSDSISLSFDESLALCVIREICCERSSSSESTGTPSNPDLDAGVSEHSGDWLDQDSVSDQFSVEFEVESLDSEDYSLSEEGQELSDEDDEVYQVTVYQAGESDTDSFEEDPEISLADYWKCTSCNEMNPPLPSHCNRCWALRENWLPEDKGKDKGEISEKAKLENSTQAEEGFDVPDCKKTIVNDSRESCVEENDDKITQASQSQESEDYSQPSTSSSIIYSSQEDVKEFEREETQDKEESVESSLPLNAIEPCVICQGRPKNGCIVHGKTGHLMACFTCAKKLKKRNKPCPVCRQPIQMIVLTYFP
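Assay system: stable mammalian line carrying autodegrading MDM2–luciferase fusion reporter; amount: 2000 cells seeded into each well; buffer or medium: DMEM; benchmarks: plate control and blank wells; signal: luciferase luminescence; timing: 2 h compound exposure at 37 °C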
UPR CHOP act = apoptotic UPR (CHOP) activation. activation, % at 10 µM. AID 449763. hit rate 0.34% among 330,000. CHO-CHOP luciferase reporter, luminescence; percent of tunicamycin response over DMSO baseline;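 active = at 10 µM dose, activation of 40% or more, normalized to positive control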;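 also: 100% = tunicamycin at 10 µg/mL and 0% = DMSO alone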
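Test system: CHO CHOP reporter cells. Input: 500 CHO-CHOP cells per well. Medium: F12 with 10% FBS. Technique: luciferase luminescence. Measure: percent activation relative to tunicamycin control. Dosing: 10 µM compound, 0.5% DMSO. Timing: 16-18 h cell attachment, then 6 h compound exposure, 37 °C.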
Mdm2-MdmX inh = inhibitors of human Mdm2/MdmX interaction | inhibition, % at 8 µM | SaOS-2 split-luciferase Mdm2/MdmX complementation, luminescence | hit rate 3% among 330,000;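 active = inhibition of at least 50% at 8 µM in the primary screen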
Mdm2-MdmX conf = human Mdm2/MdmX binding inhibition, confirmed; inhibition, % at 8 µM; shares compounds with Mdm2-MdmX inh; hit rate 55% among 10,000; luminescent assay; in the data active = inhibition above about 40%
FLuc counter = full-length luciferase inhibition in Mdm2/MdmX counter-screen; hit rate 77% among 6,200; inhibition, % at 8 µM; SaOS-2 full-length luciferase counterscreen, luminescence; shares compounds with Mdm2-MdmX inh;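 active = mean inhibition at 8 µM reaching about 37%, which flags the compound as non-specific, limit read from the data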;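 also: p53-null SaOS-2 cells with luciferase driven by a doxycycline-inducible promoter; compound on cells about two nights before reading with doxycycline added after day one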
An asterisk follows results filed as active; · = no result given. An excerpt weighted towards active compounds, which were near 3.7% of everything screened.

SMILES	B2AR ag	XBP1 UPR activ	Dynein cargo inh	MDM2 E3 inh	UPR CHOP act	Mdm2-MdmX inh	Mdm2-MdmX conf	FLuc counter
CCOC(=O)COc1ccc2nsnc2c1	1	-4	-1.1	-10	-1	-12	·	·
O=C(COC(=O)c1ccc(Cl)c([N+](=O)[O-])c1)NC1CCCC1	10	-2	·	·	2	12	·	·
COc1ccccc1N1CCN(c2ccc3cc(S(=O)(=O)N4CCCCC4)ccc3n2)CC1	8	-4	·	·	-1	51*	6	·
CCn1c(-c2ccc(C)cc2)nn(CC(=O)NCCc2ccccc2)c1=S	-8	1	-0.36	3	2	51*	55*	31
CCN(c1ccccc1)S(=O)(=O)c1ccc(Cl)c(NC(=O)Nc2ccc(Cl)cc2C#N)c1	-2	2	-1.1	-2	4	99*	99*	56*
CC1CCCCC1NC(=O)COC(=O)c1ccc2c(c1)NC(=O)CS2 (stereo unspecified)	4	-1	·	·	0	-3	·	·
O=C(Nc1ccc2nc3n(c(=O)c2c1)CCCCC3)c1c(F)ccc([N+](=O)[O-])c1F	20	-8	·	·	7	96*	100*	52*
C(=C\c1ccccc1)/C=N/Nc1nc(N2CCCCC2)nc(N2CCCCC2)n1	5	7	-0.41	-4	1	57*	16	·
O=C1NC(=S)SC1=Cc1ccc2c(c1)OCO2	7	·	·	·	·	·	·	·
Cc1cc(C(=O)CN2CC(C)OC(C)C2)c(C)n1-c1ccccc1 (stereo unspecified)	1	0	-0.82	-81	2	-34	·	·
COc1cc(SC)ccc1C(=O)Nc1ccc(C)cc1	3	2	-0.59	2	5	-204	·	·
COc1ccc(C2C(C#N)=C(N)Oc3cc(N)ccc32)cc1 (stereo unspecified)	-2	-1	·	·	1	3	·	·
COc1cc(/C=C(\C#N)c2ccccn2)ccc1OCC(=O)Nc1ccc(Br)cc1	-4	5	-0.71	-6	-1	100*	94*	20
Cc1cc(C)n(-c2ccc3cccc(NS(C)(=O)=O)c3n2)n1	1	1	-0.57	-8	-4	74*	44*	32
O=C(N/N=C/c1ccccc1)c1ccc2c(c1)OCO2	-2	-8	·	·	-4	-74	·	·
Cc1nsc(Nc2ccc([N+](=O)[O-])cc2)c1C#N	6	-2	2.7	-6	6	79*	55*	89*
CCCCn1c(N)c(N(CCOC)C(=O)c2ccc(COc3ccccc3)o2)c(=O)[nH]c1=O	1	0	·	·	0	21	·	·
C=C1CCc2c([nH]c3ccc(OCC(C)C)cc23)C1=O	15	-3	·	·	-5	98*	32	·
O=C(N[C@@H]1c2ccccc2CC[C@@H]1OCc1ccccc1)c1ccc(C(F)(F)F)cc1	3	10	·	·	4	13	·	·
CCCCn1c(=O)[nH]c(=O)c2c1nc(Cn1ncc(Cl)c(Cl)c1=O)n2CCC	41	-11	·	·	-7	100*	93*	52*
CCc1ccc(NC(=O)CSc2nc3ccccc3c(=O)n2CCCN2CCC(C)CC2)cc1	10	2	-0.59	-6	0	86*	49*	36*
CCS(=O)(=O)c1nnnn1-c1ccccc1S(C)(=O)=O	-1	-3	-1.4	-2	-1	60*	63*	34
Cc1cc(C)n(C(=O)/C(C#N)=N/Nc2cc(Cl)cc(Cl)c2)n1	13	0	0.8	-37	1	89*	88*	51*
O=C1CN2CCC1C/C2=C\c1ccnc2c(Cl)cccc12 (stereo unspecified)	10	-7	-0.76	-2	1	-11	·	·
CC(C)(C)c1nc(NC(=O)Nc2ccccc2)sc1Br	-1	6	0.48	-13	1	66*	4	·
SMILES	B2AR ag	XBP1 UPR activ	Dynein cargo inh	MDM2 E3 inh	UPR CHOP act	Mdm2-MdmX inh	Mdm2-MdmX conf	FLuc counter
Cc1cccc(NC(=S)N=Nc2c(O)[nH]c3ccccc23)c1	0	0	-0.17	2	16	54*	38	57*
Cc1ccc(S(=O)(=O)N2CCC(C(=O)N3CCc4ccccc43)CC2)cc1C	-7	-4	·	·	-1	-27	·	·
O=C(NC1CCCc2c1cnn2-c1ccccc1F)c1ccccn1 (stereo unspecified)	6	-5	·	·	0	86*	72*	29
CCOC(=O)c1c(CN2CCNCC2)nc2ccc(Cl)cc2c1-c1ccccc1	27	·	·	·	·	·	·	·
CN1C(=O)/C(=C/c2coc3ccc(O)cc3c2=O)SC1=S	-15	2	-0.1	-13	5	23	·	·
Cc1ccc(NC(=O)COC(=O)Cn2ccc(=O)[nH]c2=O)cc1C	0	5	·	·	3	23	·	·
Cc1csc(SCC(=O)NC2CCS(=O)(=O)C2)n1 (stereo unspecified)	-2	0	·	·	0	-2	·	·
Nc1ncnc2c1ncn2CCOc1ccccc1	3	5	-0.47	-7	1	59*	7	·
Cn1c(N)c(C(=O)CSc2nnc(NC3CCCCC3)s2)c(=O)n(C)c1=O	2	-1	·	·	1	-15	·	·
COc1ccc(NC(=O)CN(C)CC(=O)Nc2sc3c(c2C#N)CCC3)cc1	-5	2	·	·	-1	-10	·	·
O=c1[nH]c(CN2CCN(c3ccccc3O)CC2)nc2scc(-c3ccccc3Cl)c12	11	-3	-0.075	-9	0	-6	·	·
COc1ccccc1Nc1nccc(N(C)C)c1C#N	-6	-5	0.99	-16	-1	-5	·	·
COc1ccc([C@@H]2[C@@H]3C(=O)N(C(C)(C)C)C(=O)[C@@H]3[C@]3(Cc4ccccc4)C(=O)N(c4ccc(Br)cc4)C(=O)N23)cc1	-13	-1	·	·	4	63*	71*	36
CCc1ccc(Nc2n[n+](-c3ccccc3)c(-c3cc(OC)c(OC)cc3Br)s2)cc1	-3	1	·	·	5	12	·	·
CC(C)(C)C(=O)CN1C(=O)NC2(CCCc3ccccc32)C1=O (stereo unspecified)	3	1	·	·	1	-22	·	·
Cc1ccc(-c2nc3ccccc3s2)cc1NC(=S)NC(=O)c1cccc2ccccc12	2	-2	0.79	-3	5	99*	-6	·
CN(C)S(=O)(=O)c1ccc(Cl)c(C(=O)OCC(=O)c2ccco2)c1	0	-1	·	·	0	7	·	·
CCOc1ccc(CN2CCN(CC(O)Cn3c4ccccc4c4ccccc43)CC2)cc1 (stereo unspecified)	2	10	-0.21	2	4	89*	72*	36

Assay outcomes (PubChem BioAssay)
